How the values were obtained:
Format in all cases: functional
[1] = test system: Mus musculus; assay: Survival rate in Plasmodium berghei NK65 infected JCL-ICR mice (Mus musculus) at 100 mg/kg body weight after 14 days; settings: 336 h
Method in brief: (§1)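 Female JCL-ICR mice (4–5 weeks), 5 per group, were infected i.p. on day 0 with 0.2 mL of a 1:100 saline dilution of donor-mouse blood (3.3×10^6 parasitized erythrocytes). Triazenes were dosed at 100 mg/kg in 5% gum arabic or corn oil, and chloroquine at 50 mg/kg, twice, at 2 and 48 h post-infection. Controls got 5% gum arabic. Mice were monitored daily, with survival rate at day 14.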

[2] = test system: Plasmodium berghei; assay: Antimalarial activity as parasitaemia after 3 days against Plasmodium berghei NK65 infected JCL-ICR mice (Mus musculus) at 100 mg/kg
Method in brief: (§2)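 Female mice aged 4–5 weeks, 5 per group, were infected ip on day 0 with 0.2 mL of 1:100 donor blood in saline (3.3×10^6 parasitized erythrocytes). 100 mg/kg was given twice, at 2 and 48 h post-infection, in 5% gum arabic/saline (solids) or corn oil (oils). Tail-blood thin smears on days 3, 7 and 14 were methanol-fixed and Giemsa-stained (2%, 2 h). % infected erythrocytes was counted microscopically.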

[3] = test system: Plasmodium berghei; assay: Antimalarial activity as parasitaemia after 7 days against Plasmodium berghei NK65 infected JCL-ICR mice (Mus musculus) at 100 mg/kg; method in brief: as §2
[4] = test system: Plasmodium berghei; assay: Antimalarial activity as parasitaemia after 14 days against Plasmodium berghei NK65 infected JCL-ICR mice (Mus musculus) at 100 mg/kg; method in brief: as §2
[5] = test system: Mus musculus; assay: Survival rate in Plasmodium berghei NK65 infected JCL-ICR mice (Mus musculus) at 50 mg/kg body weight after 14 days; settings: 336 h; method in brief: as §1
[6] = test system: Plasmodium berghei; assay: Antimalarial activity as parasitaemia after 7 days against Plasmodium berghei NK65 infected JCL-ICR mice (Mus musculus) at 50 mg/kg
Method in brief: (§3)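 Chloroquine reference arm: 5 female mice aged 4–5 weeks per group, infected ip on day 0 with 0.2 mL of 1:100 diluted donor blood (3.3×10^6 parasitized erythrocytes). 50 mg/kg was given at 2 and 48 h post-infection. On days 7 and 14, tail-blood smears were methanol-fixed and stained with 2% Giemsa for 2 h, and % parasitized erythrocytes was scored by microscopy.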

[7] = test system: Plasmodium berghei; assay: Antimalarial activity as parasitaemia after 14 days against Plasmodium berghei NK65 infected JCL-ICR mice (Mus musculus) at 50 mg/kg; method in brief: as §3

| SMILES | survival at 100 mg/kg [1] | Activity [2] | Activity [3] | Activity [4] | survival at 50 mg/kg [5] | Activity [6] | Activity [7] |
| --- | --- | --- | --- | --- | --- | --- | --- |
| Cc1cccc(C)c1/N=N/N(C)C | 0% | 1.7% | 53.9% | – | – | – | – |
| CN(C)/N=N/c1ccc(C(F)(F)F)cc1 | 80% | 4.8% | 17.6% | 67.9% | – | – | – |
| Cc1cccc(C)c1/N=N/N1CCCC1 | 40% | 5.6% | 54.6% | 81.7% | – | – | – |
| Cc1cc(C)c(/N=N/N2CCCCC2)c(C)c1 | 0% | 4.2% | 76.4% | – | – | – | – |
| FC(F)(F)c1ccc(/N=N/N2CCCC2)cc1 | 0% | 2.9% | 66.3% | – | – | – | – |
| FC(F)(F)c1ccc(/N=N/N2CCCCC2)cc1 | 0% | 2.3% | 44.6% | – | – | – | – |
| Cc1cccc(C)c1/N=N/N1CCCCC1 | 0% | 4.2% | 76.4% | – | – | – | – |
| Cc1cc(C)c(/N=N/N(C)C)c(C)c1 | 40% | 4.4% | 12.4% | 73.3% | – | – | – |
| Cc1cc(C)c(/N=N/N2CCCC2)c(C)c1 | 60% | 4.1% | 38.5% | 74.6% | – | – | – |
| CN(C)/N=N/c1ccc(F)cc1 | 20% | 1.7% | 53.5% | 60.4% | – | – | – |
| CN(C)/N=N/c1ccc(Cl)cc1 | 60% | 4.8% | 27% | 62.5% | – | – | – |
| CCN(CC)CCCC(C)Nc1ccnc2cc(Cl)ccc12 (configuration not stated) [CHLOROQUINE] | – | – | – | – | 100% | <1% | 8.5% |

— ChEMBL document CHEMBL1143020, “Antimalarial activity of 1-aryl-3,3-dialkyltriazenes” (2007)
